Blank lines part the entries; values can stand above or below the compound they belong to.
How the values were obtained:
HT-29 = test: Inhibition of HT-29 colon carcinoma cell proliferation after continuous 7-day exposure; format: functional, cell-based; settings: Homo sapiens, HT-29, 168 h
Outline: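 HT-29 colon carcinoma cells were grown as colonies in soft agarose with continuous 7-day drug exposure, and inhibition of colony formation was scored.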

[1] = Inhibition of bovine brain Phosphatidylinositol 3-kinase; set-up: species or system Bos taurus
[2] = test system: Phosphoinositide specific phospholipase C (Bos taurus); test: In vitro inhibitory activity against bovine Phosphoinositide specific phospholipase C (PI-PLC); N/A= not active, with <20% inhibition at 100 uM
[3] = Inhibition of bovine brain Phosphatidylinositol 3-kinase (inactive); set-up: species or system Bos taurus
Mus musculus [4] = test: In vivo antitumor activity in mice implanted with human colon adenocarcinoma cells at a dose of 250 mg/kg (qd 4-7), injected intraperitoneally and evaluated for tumor volume on day 10; format: functional; settings: route intraperitoneal
Outline: (§1)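 scid mice were implanted subcutaneously with 10⁷ HT-29 human colon adenocarcinoma cells, 8 mice per group. Beginning 4 days after inoculation, each mouse got 4 daily intraperitoneal injections (days 4–7) of compound suspended in 3% EtOH, 3% Tween 20, 0.9% NaCl. Tumor volume was measured with calipers on day 10 and reported as mean with SE. T/C (%) is treated versus control volume, and significance was tested by Student's test.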

Mus musculus [5] = test: In vivo antitumor activity in mice implanted subcutaneously with HT-29 human colon adenocarcinoma cells at a dose of 250 mg/kg (qd 4-7), injected intraperitoneally and evaluated for %T/C; format: functional; outline: as §1
[6] = In vivo antitumor activity in mice implanted with human colon adenocarcinoma cells at a dose of 500 mg/kg (qd 4-7), injected intraperitoneally and evaluated for tumor volume on day 10; Lethal; format: organism-based; set-up: dose 500 mg/kg, route intraperitoneal; settings: mouse, ip
Mus musculus [7] = test: In vivo antitumor activity in mice implanted with human colon adenocarcinoma cells at a dose of 150 mg/kg (qd 4-7), injected intraperitoneally and evaluated for tumor volume on day 10; format: functional; settings: route intraperitoneal; outline: as §1
Mus musculus [8] = test: In vivo antitumor activity in mice implanted with human colon adenocarcinoma cells at a dose of 100 mg/kg (qd 4-7), injected intraperitoneally and evaluated for tumor volume on day 10; format: functional; settings: route intraperitoneal; outline: as §1
Mus musculus [9] = test: In vivo antitumor activity in mice implanted with human colon adenocarcinoma cells at a dose of 150 mg/kg (qd 4-7), injected intraperitoneally and evaluated for %T/C; format: functional; settings: route intraperitoneal; outline: as §1
Mus musculus [10] = test: In vivo antitumor activity in mice implanted subcutaneously with 10^7 HT-29 human colon adenocarcinoma cells at a dose of 50 mg/kg (qd 4-7), injected intraperitoneally and evaluated for %T/C.; format: functional; outline: as §1
Mus musculus [11] = test: In vivo antitumor activity in mice implanted subcutaneously with 10^7 HT-29 human colon adenocarcinoma cells at a dose of 100 mg/kg (qd 4-7), injected intraperitoneally and evaluated for %T/C; format: functional; outline: as §1
Mus musculus [12] = test: In vivo antitumor activity in mice implanted with human colon adenocarcinoma cells at a dose of 50 mg/kg (qd 4-7), injected intraperitoneally and evaluated for tumor volume on day 10; format: functional; settings: route intraperitoneal; outline: as §1

IC50 (HT-29): 2.1 µM
IC50 [1]: 2.5 µM
Compound: CCCCCCCCCCCCCCCCCCOC[C@H](COP(=O)(O)O[C@H]1[C@@H](O)[C@@H](O)[C@H](O)C[C@H]1O)OC
Tumor volume (Mus musculus [7]): 0.09 cm*3
Tumor volume (Mus musculus [8]): 0.32 cm*3
T/C (Mus musculus [9]): 33.3%
T/C (Mus musculus [10]): 103.7%
T/C (Mus musculus [11]): 118%
Tumor volume (Mus musculus [12]): 0.28 cm*3

IC50 (HT-29): 45 µM
IC50 [1]: 5.3 µM
Compound: CCCCCCCCCCCCCCCCCCOC[C@H](CCP(=O)(O)O[C@H]1[C@@H](O)[C@@H](O)[C@H](O)C[C@H]1O)OC

The remaining lines, values behind:

Compound: CCCCCCCCCCCCCCCC(=O)OC[C@H](COP(=O)(O)O[C@@H]1[C@H](O)[C@@H](F)[C@@H](O)[C@H](O)[C@@H]1O)OC(=O)CCCCCCCCCCCCCCC
IC50 (HT-29): 37 µM
IC50 [1]: 30 µM

Compound: CCCCCCCCCCCCCCCC(=O)OC[C@H](CCP(=O)(O)O[C@H]1[C@@H](O)[C@@H](O)[C@H](O)C[C@H]1O)OC(=O)CCCCCCCCCCCCCCC
IC50 (HT-29): 10 µM
IC50 [2]: Not Active
IC50 [3]: Not Active

Compound: CCCCCCCCCCCCCCCC(=O)OC[C@H](COP(=O)(O)O[C@H]1[C@@H](O)[C@@H](O)[C@H](O)C[C@H]1O)OC(=O)CCCCCCCCCCCCCCC
IC50 (HT-29): 35 µM
Tumor volume (Mus musculus [4]): 0.3 cm*3
IC50 [1]: > 250 µM
T/C (Mus musculus [5]): 111.1%
Tumor volume [6]: Lethal

— ChEMBL document CHEMBL1131610, “3-Deoxy-D-myo-inositol 1-phosphate, 1-phosphonate, and ether lipid analogues as inhibitors of phosphatidylinositol-3-kinase signaling and cancer cell growth” (J Med Chem, 1998)
